Rows were chosen to be rich in hits. Some 3.6% of all compounds tested hit in one or more screens of this group.
MITF TRPM1 HTS: activators of MITF-driven TRPM1 promoter reporter, primary screen, cell-based, SK-MEL-5, luciferase, single point. SK-MEL-5 TRPM1-promoter luciferase, 24 h; % of positive control, neutral wells = 0. activation, % at 12.5 µM. 300,000 tested, 0.75% active. AID 588334, 2011;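 active means mean activation of at least 80% with every replicate also reaching 80%; inconclusive means mean reaches 80% but some replicate falls short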;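 further: 0% = neutral control wells and 100% = parthenolide positive control wells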
HSF1 activator: HSF-1 activators, primary screen, NIH3T3-HGL cells, MG132 stress, luminescence, single point; NIH3T3-HGL HSF-1 luciferase reporter, 8 h; 100% = twice DMSO control signal; activation, % at 9 µM; 300,000 tested, 1.7% active; AID 504408, 2011;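 active means mean replicate activation of at least 50% with a set share of replicates each reaching 50%; inconclusive means only one of those two conditions met; inactive means mean below 50% and too few replicates reaching it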;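 further: 0% = median of the neutral control wells and 100% = twice that signal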
Wnt act: Wnt/beta-catenin pathway activators, primary screen, cell-based, plate reader, single point; Wnt/beta-catenin reporter cell assay, activator; activation, % at 9.35 µM; 300,000 tested, 1.2% active; AID 743398, 2014; in the data active means activation above about 30%, passing the limit was not always enough; inconclusive means no clear call, values can overlap the other calls;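 further: 0% = neutral control wells and 100% = positive control wells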
SR-BI DiI inh: inhibitors of SR-BI mediated HDL lipid uptake, primary screen, ldlA[mSR-BI] cells, fluorescence, single point; inhibition, % at 12.5 µM; 320,000 tested, 0.96% active; Scavenger receptor class B member 1 (Mus musculus), Q61009; ldlA[mSR-BI] CHO cells, DiI-HDL uptake fluorescence, 3 h; AID 488896, 2010;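 active means mean replicate inhibition of at least 70% and a set share of replicates each scoring 70 or more; inconclusive means meets just one of the two criteria; inactive means fails both criteria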;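 further: 0% = median of neutral control wells and 100% = median of positive control wells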
Target sequence (Q61009 whole entry, looked up): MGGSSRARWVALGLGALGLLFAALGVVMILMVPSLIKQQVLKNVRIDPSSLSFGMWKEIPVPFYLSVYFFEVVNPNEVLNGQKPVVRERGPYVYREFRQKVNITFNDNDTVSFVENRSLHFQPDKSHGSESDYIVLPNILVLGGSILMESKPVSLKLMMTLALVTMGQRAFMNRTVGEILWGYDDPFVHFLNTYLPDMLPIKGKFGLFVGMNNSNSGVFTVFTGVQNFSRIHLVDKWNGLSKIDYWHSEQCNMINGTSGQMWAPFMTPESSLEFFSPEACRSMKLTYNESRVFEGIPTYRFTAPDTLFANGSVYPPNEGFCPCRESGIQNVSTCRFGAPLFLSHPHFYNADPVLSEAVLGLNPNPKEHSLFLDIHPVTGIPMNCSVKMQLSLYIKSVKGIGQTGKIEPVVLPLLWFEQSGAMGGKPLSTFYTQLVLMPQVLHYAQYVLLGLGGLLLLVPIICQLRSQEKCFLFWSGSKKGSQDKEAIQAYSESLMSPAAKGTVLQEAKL
SR-BI DiI-HDL act: activators of SR-BI mediated DiI-HDL uptake, primary screen, ldlA[mSR-BI] CHO cells, DiI fluorescence; 3 h; 100 = double the neutral-control signal; activation, % at 12.5 µM; 320,000 tested, 0.096% active; AID 504775, 2011;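 active means mean replicate activation of at least 60% and every replicate at or above 60%; inconclusive means mean or all-replicate condition met, but not both; inactive means mean below 60% and not all replicates reaching 60%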;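 further: 0% = median plate neutral-control signal and 100% = twice that signal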
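Test system: SR-BI-overexpressing, LDLR-lacking CHO cells; Also added: labelled HDL, 10 µg/mL; Measured by: bottom-read cell fluorescence after medium removal, ex 550/em 595 nm; Timing: 3 h uptake period with compound, 37 °C; Buffer or medium: F12, 0.5% BSA, 25 mM HEPES; Doses: single compound concentration, delivered by pin transfer.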
The depositor's hits bear a star; ? = inconclusive; . = no result shown.

SMILES	MITF TRPM1 HTS	HSF1 activator	Wnt act	SR-BI DiI inh	SR-BI DiI-HDL act
O=[N+]([O-])c1ccc(Nc2nccc(Cl)n2)cc1	.	12	55*	.	.
COC(=O)[C@]12CCCCC=C1N(CCc1ccc(OC)c(OC)c1)C(=O)[C@H](CC(=O)NCCCN1CCCC1=O)C2	.	.	-6	.	.
CCOC(=O)C1=CCN(S(=O)(=O)c2cccc(Cl)c2)C1c1ccc(Cl)cc1 (configuration not stated)	.	.	-2	.	.
C[C@@]12CC[C@@H](C3=C(CCC3)C1)N2c1ccccc1	.	.	-1	.	.
CSc1nnc(Cc2cc(=O)[nH]c(=O)[nH]2)n1-c1cc(C)ccc1C	3	2	.	-70	70*
Cc1ccc(N/C=C/c2onc(C)c2[N+](=O)[O-])cc1	113*	10	40*	.	.
CCCCCCN1C[C@H](n2cc(C3CC3)nn2)[C@@H](O)C[C@@H]1c1ccc(Cl)cc1	.	.	-1	.	.
COC(=O)c1cc(NC(=O)c2cccc(F)c2)cc(C(=O)OC)c1	3	8	-2	78*	-78
O=C(NCc1cccnc1)c1ccc(S(=O)(=O)N2CCCCC2)cc1	-6	-4	-12	-2	2
COc1cc2[nH]c(=S)nc(NCc3cccs3)c2cc1OC	-2	123*	5	36	-36
O=C(NC(=S)NCCO)c1sc2ccccc2c1Cl	45	29	42*	.	.
COC(=O)c1ccc(CNC(=O)c2ccccc2C(=O)NCC2(CBr)OCCO2)cc1	.	.	2	.	.
CC1CCN(CCCNC(=O)COc2cc(=O)n(C)c3ccccc23)CC1	.	57*	.	-9	9
NC(=S)N/N=C/c1ccc(-c2cc(Cl)cc(Cl)c2)o1	1	-1	.	78*	-78
O=C(Nc1ccc(S(=O)(=O)Nc2nccs2)cc1)c1cccc(N2C(=O)c3ccccc3C2=O)c1	11	-9	1	5	-5
O=C(CSC1=NCCN1)Nc1ccccc1[N+](=O)[O-]	-6	23	4	?	-72
CC(C)(C)NC(=O)C(c1ccncc1)N(C(=O)c1csnn1)c1cccc2ccccc12 (configuration not stated)	0	14	15	-1	1
Cc1cc(C)cc(NC(=S)NCC2CCN(C(C)c3ccccc3)C2)c1 (configuration not stated)	-5	-4	-1	1	-1
COc1ccc(-c2nnn(Cc3ccccc3)n2)cc1OC	27	5	1	4	-4
Cn1nnc2cc(NC(=O)Nc3ccccc3F)ccc21	.	.	50*	.	.
O=C(c1ccco1)N1N=C(c2cccs2)CC1c1ccco1 (configuration not stated)	-1	64*	-2	-35	35
CCOC(=O)c1c(C)[nH]c(C(=O)N/N=C/c2ccc(OC)c(OC)c2)c1C	-15	-9	-4	34	-34
CCC(=O)N1CCCC(C(=O)Nc2ccc3cn[nH]c3c2)CC1 (configuration not stated)	.	.	1	.	.
Cc1cc(C)nc(SCC(=O)OC(C)C(=O)Nc2ccccc2)n1 (configuration not stated)	-1	-15	0	-62	62*
Cc1sc(NC(=O)/C=C/c2ccc(C(C)C)cc2)c(C#N)c1C	.	-6	.	78*	-78
SMILES	MITF TRPM1 HTS	HSF1 activator	Wnt act	SR-BI DiI inh	SR-BI DiI-HDL act
CCCN(CC(=O)Nc1ccccc1C)C(=O)CCCNC(=O)c1ccc(Cl)cc1	7	.	-1	1	-1
CCOC1=C2CN(S(=O)(=O)c3ccc(C)cc3)[C@H](c3ccccc3)C[C@@H]2N(S(=O)(=O)c2ccc(C)cc2)[C@H](c2cccc(C)c2)C1	.	.	0	.	.
N/C(=N\OC(=O)COc1ccccc1)c1cccnc1	104*	29	29	.	.
O=C1CC(c2ccccc2Cl)CC(O)=C1C=Nc1ccccc1 (configuration not stated)	3	152*	.	13	-13
CC1(C)CC(NC(=O)c2ccccn2)CC(C)(C)N1O	1	10	56*	-44	44
Cc1cccc2c1OCC/C2=N\NC(=O)COc1ccccc1Cl	95*	28	.	8	-8
Cc1ccc(OCc2ccc(C#N)cc2)c(C(=O)c2cc(C#N)c(=O)n(C3CC3)c2)c1	-4	53*	-13	32	-32
CCCC(=O)OCCNc1cc(Sc2nccn2C)c2nonc2c1[N+](=O)[O-]	-101	290*	-19	-18	18
COc1ccccc1/C=N/NC(=O)c1csc(C)c1C	19	29	9	34	-34
CCN=C1S/C(=C/c2ccc(-c3ccc(F)cc3)o2)C(=O)N1CC	6	-10	1	72*	-72
Oc1c(Cl)cc(Cl)cc1C=Nc1cc(C(F)(F)F)ccc1N1CCc2ccccc2C1	47	70*	?	27	-27
CCN1CCN(c2ccc(NC(=O)c3cccc(F)c3)cc2Cl)CC1	128*	34	9	7	-7
Cc1ccc(/C=C/C(=O)Nc2cc(C)on2)cc1	75	27	35*	-3	3
COc1ccccc1NC(=O)c1ccc(NC(=O)COC(=O)CC(NC(=O)c2ccccc2Cl)c2ccccc2)cc1 (configuration not stated)	16	16	-3	81*	-81
Cc1ccc(CN2CCSc3ccc(C(=O)NCCCN4CCN(C)CC4)cc32)cc1	7	-7	-4	18	-18
CCN(C)C1CN(Cc2cn(Cc3cc(C)cc(C)c3)nn2)S(=O)(=O)C1 (configuration not stated)	.	.	-1	.	.
COc1ccc(OC)c(C=C2CCc3ccccc3C2=O)c1	.	.	-1	.	.
Cc1ccc(-c2nc(Nc3ccc(O)cc3)c3ccccc3n2)cc1	12	23	2	107*	-107
COc1ccccc1N(CC(O)CN1CCCC1)S(=O)(=O)c1ccccc1 (configuration not stated)	9	-3	1	4	-4
O=C1NN=C(c2ccccc2)C1Cc1ccccc1 (configuration not stated)	9	.	-7	-11	11
Cc1ccc(S(=O)(=O)N2C[C@H]3C(=O)C[C@@H](c4ccccc4)N(S(=O)(=O)c4ccc(C)cc4)[C@H]3C[C@H]2c2ccccc2Cl)cc1	.	.	-3	.	.
O=C(Nc1ccc2c(c1)CCC2)c1ccccc1F	34	7	30*	6	-6
Cc1ccc(F)cc1C(=O)N1CCCC1(C)C(=O)NCC(C)C (configuration not stated)	.	.	1	.	.
C[C@H](CO)N1C[C@H](C)[C@@H](CN(C)S(=O)(=O)c2ccc(F)cc2)Oc2ccc(NC(=O)Nc3ccc(C(F)(F)F)cc3)cc2C1=O	-2	.	-5	-43	43
O=C(N/N=C/c1sc(N2CCOCC2)nc1-c1ccccc1)c1ccccc1Cl	-6	-13	-1	83*	-83
COc1ccc2c(c1)CC/C(=C/c1ccccn1)C2=O	46	66*	26	21	-21
C[C@@H]1CN([C@@H](C)CO)C(=O)CCCn2cc(nn2)CO[C@H]1CN(C)C(=O)Nc1ccc(F)cc1	.	.	-2	.	.

From PubChem BioAssay
